Measured values taken from ChEMBL document CHEMBL2176969, “O2-sulfonylethyl protected isopropylamine diazen-1-ium-1,2-diolates as nitroxyl (HNO) donors: synthesis, β-elimination fragmentation, HNO release, positive inotropic properties, and blood pressure lowering studies” (J Med Chem, 2012).
Active and inactive are the calls of the source. The rule behind the calls is not given here.

What was measured:
[1] = Induction of nitrous oxide release in MeOH/TBS buffer at pH 10 at 25 mM after 0.5 hrs by gas chromatographic analysis in presence of glutathione; assay type: physicochemical; details: pH 10, 0.5 h, 25000 µM
Method in brief: (§1)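 Compound (0.04 mmol, 25 mM) in a sealed, inert-gas-flushed flask with 0.8 mL solvent: MeOH plus 500 mM Tris (0.2 mM EDTA), 1:1, at pH 7.4 or 10.0, ± 50 mM GSH, 37 °C. Headspace N₂O measured by GC with electron-capture detection against a standard curve. Yield assumes 2 HNO → 1 N₂O; mean of n = 3; pH-10 runs ended near pH 9.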

[2] = Induction of nitrous oxide release in MeOH/TBS buffer at pH 7.4 at 25 mM after 0.5 hrs by gas chromatographic analysis in presence of glutathione; assay type: physicochemical; details: pH 7.4, 0.5 h, 25000 µM; method in brief: as §1
[3] = Induction of nitrous oxide release in MeOH/TBS buffer at pH 7.4 at 25 mM after 0.5 hrs by gas chromatographic analysis; assay type: physicochemical; details: pH 7.4, 0.5 h, 25000 µM; method in brief: as §1
[4] = Half life in phosphate buffer at pH 7.4 by spectrophotometric method; assay type: physicochemical
Method in brief: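 Decay followed by loss of diazeniumdiolate absorbance near 245 nm in pH 7.4 phosphate buffer with 5% DMSO at 37 °C. Half-life obtained from linear regression of ln(A_t − A_∞) against time.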

[5] = Induction of nitrous oxide release in MeOH/TBS buffer at pH 7.4 at 25 mM after 48 hrs by gas chromatographic analysis in presence of glutathione; assay type: physicochemical; details: pH 7.4, 48 h, 25000 µM; method in brief: as §1
[6] = Induction of nitroxyl release in 7.5% DMSO and 92.5% phosphate buffer at pH 7.4 at 200 uM after 48 hrs by LC-MS analysis; assay type: physicochemical; details: pH 7.4, 48 h
Method in brief: (§2)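 Donor at 200 μM with 1 mM trapping phosphine in 7.5% DMSO/92.5% phosphate buffer pH 7.4, 37 °C, with 5.05 μM 4-hydroxybenzophenone internal standard. Quenched with H₂O₂ after 2 or 48 h, dried, taken up in MeOH. HNO-derived amide quantified by LC–MS (ESI negative) from a standard curve; percent of 1 mol HNO/mol; mean of triplicates.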

[7] = Induction of nitroxyl release in 7.5% DMSO and 92.5% phosphate buffer at pH 7.4 at 200 uM after 2 hrs by LC-MS analysis; assay type: physicochemical; details: pH 7.4, 2 h; method in brief: as §2
[8] = Induction of nitrous oxide release in MeOH/TBS buffer at pH 7.4 at 25 mM after 2 hrs by gas chromatographic analysis; assay type: physicochemical; details: pH 7.4, 2 h, 25000 µM; method in brief: as §1
[9] = Induction of nitrous oxide release in MeOH/TBS buffer at pH 10 at 25 mM after 2 hrs by gas chromatographic analysis; assay type: physicochemical; details: pH 10, 2 h, 25000 µM; method in brief: as §1
[10] = Induction of nitrous oxide release in MeOH/TBS buffer at pH 10 at 25 mM after 2 hrs by gas chromatographic analysis in presence of glutathione; assay type: physicochemical; details: pH 10, 2 h, 25000 µM; method in brief: as §1
[11] = Induction of nitrite release in phosphate buffer at pH 7.4 at 50 uM after 1.5 hrs by Griess reaction; assay type: physicochemical; details: pH 7.4, 1.5 h
Method in brief: (§3)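 Compound at 50 μM was incubated 1.5 h at 37 °C in phosphate buffer pH 7.4 or Tris buffer pH 10.0, both containing 5% DMSO. Nitrite was measured by Griess reaction and expressed as percent of the initial compound concentration; mean of n = 3.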

[12] = Induction of nitrite release in phosphate buffer at pH 10 at 50 uM after 1.5 hrs by Griess reaction; assay type: physicochemical; details: Tris buffer, pH 10, 1.5 h, in the assay text read “Tris buffer” for “phosphate buffer”; method in brief: as §3
[13] = Induction of nitrous oxide release in MeOH/TBS buffer at pH 7.4 at 25 mM after 48 hrs by gas chromatographic analysis; assay type: physicochemical; details: pH 7.4, 48 h, 25000 µM; method in brief: as §1
[14] = Induction of nitrous oxide release in MeOH/TBS buffer at pH 7.4 at 25 mM after 2 hrs by gas chromatographic analysis in presence of glutathione; assay type: physicochemical; details: pH 7.4, 2 h, 25000 µM; method in brief: as §1
[15] = Induction of nitrous oxide release in MeOH/TBS buffer at pH 10 at 25 mM after 0.5 hrs by gas chromatographic analysis; assay type: physicochemical; details: pH 10, 0.5 h, 25000 µM; method in brief: as §1
[16] = tested on: Heart; assay: Positive inotropic activity in C57BL/6 mouse Langendorff perfused heart assessed as rate of contraction at 100 uM measured for 20 mins; assay type: functional
Method in brief: (§4)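 Hearts from C57BL/6 mice perfused with Krebs-Henseleit buffer. After 20 min stabilisation with buffer, hearts were perfused with test compound (100 μM) or isoproterenol (100 μM, positive inotropic control) for 20 min. Heart rate, diastolic and systolic rates, and left ventricular developed pressure were recorded. Baseline contractile function was measured as LVDP.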

[17] = tested on: Heart; assay: Effect on heart rate in C57BL/6 mouse Langendorff perfused heart at 100 uM measured for 20 mins; assay type: ADME, tissue-based
Method in brief: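 C57BL/6 mouse hearts perfused with Krebs–Henseleit buffer, stabilized 20 min, then perfused 20 min with compound at 100 μM; isoproterenol 100 μM as positive inotropic control. Heart rate, LVDP and rates of contraction and relaxation recorded.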

[18] = tested on: Heart; assay: Positive inotropic activity in C57BL/6 mouse Langendorff perfused heart assessed as rate of relaxation at 100 uM measured for 20 mins; assay type: functional; method in brief: as §4
[19] = tested on: Heart; assay: Positive inotropic activity in C57BL/6 mouse Langendorff perfused heart assessed as left ventricular developed pressure at 100 uM measured for 20 mins; assay type: functional; method in brief: as §4
[20] = tested on: Mus musculus; assay: Antihypertensive activity in C57 mouse assessed as reduction of diastolic blood pressure at 22.5 mg/kg, po after 1 to 6 hrs relative to control; assay type: functional, organism-based; set-up: dose 22.5 mg/kg; details: Artery, in the assay text read “after 3 to 6 hrs” for “after 1 to 6 hrs”
Method in brief: (§5)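 Conscious C57 black mice dosed orally at 22.5 mg/kg (60.345 μmol/kg), vehicle water with 1% methylcellulose; vehicle-only controls (n = 6), treated n = 4 at 1 h, 5 at 3 h, 6 at 6 h. Noninvasive BP (systolic, diastolic; mean = average of the two) and heart rate read at 1, 3, 6 h; each value is the average of three consecutive readings per mouse.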

[21] = tested on: Mus musculus; assay: Effect on heart rate in C57 mouse at 22.5 mg/kg, po after 3 hrs relative to control; assay type: ADME, organism-based; set-up: dose 22.5 mg/kg, route oral; details: in vivo; method in brief: as §5
[22] = tested on: Mus musculus; assay: Antihypertensive activity in C57 mouse assessed as reduction of mean blood pressure at 22.5 mg/kg, po after 1 hr relative to control; assay type: functional; method in brief: as §5
[23] = tested on: Mus musculus; assay: Antihypertensive activity in C57 mouse assessed as reduction of systolic blood pressure at 22.5 mg/kg, po after 1 hr relative to control; assay type: functional, Artery; method in brief: as §5
[24] = tested on: Mus musculus; assay: Antihypertensive activity in C57 mouse assessed as reduction of systolic blood pressure at 22.5 mg/kg, po after 6 hrs relative to control; assay type: functional, Artery; method in brief: as §5
[25] = tested on: Mus musculus; assay: Antihypertensive activity in C57 mouse assessed as reduction of mean blood pressure at 22.5 mg/kg, po after 6 hrs relative to control; assay type: functional; method in brief: as §5
[26] = tested on: Mus musculus; assay: Effect on heart rate in C57 mouse at 22.5 mg/kg, po after 6 hrs relative to control; assay type: ADME, organism-based; set-up: dose 22.5 mg/kg, route oral; details: in vivo; method in brief: as §5
[27] = tested on: Mus musculus; assay: Effect on heart rate in C57 mouse at 22.5 mg/kg, po after 1 hr relative to control; assay type: ADME, organism-based; set-up: dose 22.5 mg/kg, route oral; details: in vivo; method in brief: as §5
[28] = tested on: Mus musculus; assay: Antihypertensive activity in C57 mouse assessed as reduction of mean blood pressure at 22.5 mg/kg, po after 3 hrs relative to control; assay type: functional; method in brief: as §5
[29] = tested on: Mus musculus; assay: Antihypertensive activity in C57 mouse assessed as reduction of systolic blood pressure at 22.5 mg/kg, po after 3 hrs relative to control; assay type: functional, Artery; method in brief: as §5

| Activity [1] | Activity [2] | Activity [3] | half-life [4] | Activity [5] | Activity [6] | Activity [7] | Activity [8] | Activity [9] | Activity [10] | Activity [11] | Activity [12] | Activity [13] | Activity [14] | Activity [15] | SMILES | also measured |
| --- | --- | --- | --- | --- | --- | --- | --- | --- | --- | --- | --- | --- | --- | --- | --- | --- |
| 17.3% | 0.4% | 5.9% | 8.9 h | 1.8% | 51.3% | 46.2% | 12.9% | 62.9% | 29% | 0.8% | 10.4% | 33.5% | 0.5% | 52.6% | CONS(=O)(=O)CCO/N=[N+](\[O-])NC(C)C | – |
| 8.5% | 6.1% | 9.4% | 0.0383 h | 6.8% | 5.1% | 5.4% | 8.3% | 5.7% | 9.5% | 62% | 36% | 7% | 7.4% | 5.9% | CC(C)N[N+]([O-])=N[O-].[Na+] | – |
| – | – | – | – | – | 7.2% | 5.1% | – | – | – | 28.6% | 25.4% | – | – | – | CC(C)N(C(=O)OC(C)(C)C)/[N+]([O-])=N/OCCS(C)(=O)=O | – |
| – | – | – | – | – | – | – | – | – | – | – | – | – | – | – | CC(C)NCC(O)c1ccc(O)c(O)c1 (configuration not stated) [ISOPROTERENOL] | Activity [16]: 5330 cmH2O/ms; Activity [17]: 334 bpm; Activity [18]: -5882 cmH2O/ms; Activity [19]: 157 cmH2O |
| – | – | – | – | – | 4% | 0.31% | – | – | – | 0.4% | 4.6% | – | – | – | CC(C)N/[N+]([O-])=N/OCS(C)(=O)=O | – |
| – | – | – | – | – | 85.7% | 85.9% | – | – | – | – | – | – | – | – | [Na+].[Na+].[O-][N+]([O-])=NO [ANGELI'S SALT] | – |
| 24.2% | 0.3% | 3.8% | 6.6 h | 0.8% | 55.4% | 47.3% | 9.7% | 61.3% | 30.3% | 6% | 24% | 27.5% | 0.4% | 56.8% | CC(C)N/[N+]([O-])=N/OCCS(=O)(=O)NOCc1ccccc1 | – |
| 0.4% | 1.3% | 0.5% | 15.3 h | 0.1% | 61.4% | 51.2% | 1.6% | 62.2% | 2.2% | 1.8% | 26% | 10.4% | 0.9% | 52.9% | CC(C)N/[N+]([O-])=N/OCCS(C)(=O)=O | Activity [20]: Active; Activity [21]: 488 bpm; mean blood pressure [22]: 95.4 mmHg; systolic blood pressure [23]: 120.2 mmHg; Activity [16]: 5698 cmH2O/ms; Activity [17]: 269 bpm; systolic blood pressure [24]: 114.4 mmHg; mean blood pressure [25]: 87.5 mmHg; Activity [26]: 442 bpm; Activity [27]: 531 bpm; Activity [18]: -5330 cmH2O/ms; Activity [19]: 187 cmH2O; mean blood pressure [28]: 83.6 mmHg; systolic blood pressure [29]: 103.4 mmHg |
| – | – | – | 0.683 h | – | – | – | – | – | – | – | – | – | – | – | CC(=O)OCO/N=[N+](\[O-])NC(C)C | – |
| 1.2% | 0.2% | 1.4% | 17.1 h | 0.2% | – | – | 1.9% | 15.1% | 1.3% | 10.6% | 42% | 1.9% | 0.4% | 16.7% | COS(=O)(=O)CCO/N=[N+](\[O-])NC(C)C | – |
